Laboratory results from ChEMBL document CHEMBL3352574, “Incorporation of triphenylphosphonium functionality improves the inhibitory properties of phenothiazine derivatives in Mycobacterium tuberculosis” (Bioorg Med Chem, 2014).
Converted amounts (≈) assume the structure as drawn. The source made the active and inactive calls. No cut-off for these calls is given here.

Assays:
[1] = system: Mycobacterium tuberculosis; test: Antimicrobial activity against Mycobacterium tuberculosis H37Ra after 5 days by serial macrobroth dilution method; format: functional, organism-based; settings: 120 h
How it was run: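 M. tuberculosis H37Ra in 7H9 with 0.5% glycerol, 10% ADC and 0.05% Tween80. Serial macrobroth dilution 128–0.5 μg/mL, log-phase inoculum to final OD600 0.005, 37°C, 200 rpm. Growth read visually at 5 days. No-compound and DMSO controls included. Three biological replicates averaged.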

[2] = system: Mycolicibacterium smegmatis; test: Antimicrobial activity against Mycobacterium smegmatis (MC2) 155 after 24 hrs by serial macrobroth dilution method; format: functional; settings: (MC2) 155, 24 h
How it was run: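 Serial macrobroth dilution, 128–0.5 μg/mL in LBT (LB + 0.05% Tween80). Log-phase mc²155 inoculated to final OD600 0.005, incubated 37°C at 200 rpm. Growth scored by eye after 24 h. No-compound and DMSO controls included. Figure data are the average of three biological replicates.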

[3] = system: Mycolicibacterium smegmatis; test: Bactericidal activity against Mycobacterium smegmatis at 500 uM after 3 to 24 hrs by colony forming unit count method; format: functional, organism-based
How it was run: (§1)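 Cultures grown in LBT to OD600 ~0.5, then dosed at 8.9 μM per OD600, or CCCP at 500 μM; no-compound and DMSO controls. OD600 taken at 0, 3, 9 and 24 h. CFU at 0, 9 and 24 h: cells washed, diluted in PBS + 0.05% Tween80, spotted on LBT (Miles–Misra), counted after 3 days at 37°C (5–50 colonies). Three biological replicates.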

[4] = system: Mycolicibacterium smegmatis; test: Bactericidal activity against Mycobacterium smegmatis at 8.9 uM after 3 to 24 hrs by colony forming unit count method; format: functional, organism-based; how it was run: as §1
[5] = system: Mycolicibacterium smegmatis; test: (§2) Inhibition of NDH2 in Mycobacterium smegmatis (MC2) 155 membranes assessed NADH oxidation relative to control
How it was run: (§3)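 M. smegmatis membranes at 50 μg/mL in 20 mM sodium phosphate pH 8.0 at 37°C, with compound (0–200 μM) preincubated 30 s. Reaction started with 200 μM NADH; A340 followed (ε 6.22 mM⁻¹cm⁻¹), activity in μmol NADH/min/mg. Data normalized to uninhibited activity, IC50 by log(inhibitor) vs response fit. Mean of three independent experiments.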

[6] = Inhibition of Mycobacterium tuberculosis NDH2
[7] = as §2; design: species or system Mycolicibacterium smegmatis; how it was run: as §3
[8] = system: Mycolicibacterium smegmatis; test: Inhibition of NDH2 in Mycobacterium smegmatis (MC2) 155 membrane assessed inhibition of oxygen consumption relative to control
How it was run: (§4)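 Clark-type O2 electrode, 2 mL mix at 37°C, calibrated to 220 nmol O2/mL with air-saturated 20 mM sodium phosphate pH 8.0. M. smegmatis membrane vesicles (French press, 100,000 × g pellet) driven by 10 mM NADH. Test range 0–80 μM; TPZ 0–200 μM. Controls: 80 μM comparators, DMSO, 200 μM KCN, no compound. Two-tailed t-test, p<0.05.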

[9] = system: Mycolicibacterium smegmatis; test: Effect on NDH2 in Mycobacterium smegmatis (MC2) 155 membrane assessed increase in oxygen consumption relative to control; how it was run: as §4
[10] = system: Mycolicibacterium smegmatis; test: Bacteriostatic against Mycobacterium smegmatis at 4.8 ug/ml after 3 to 24 hrs by colony forming unit count method; format: functional, organism-based; how it was run: as §1

| SMILES | IC50 [1] [µg/mL] | MIC [2] [µg/mL] | other results |
| --- | --- | --- | --- |
| FC(F)(F)c1ccc2c(c1)Nc1ccccc1S2 | > 64 | > 64 | – |
| FC(F)(F)c1ccc2c(c1)N(CCC[P+](c1ccccc1)(c1ccccc1)c1ccccc1)c1ccccc1S2.[Cl-] | 1 | 12 | – |
| CN(C)CCCN1c2ccccc2Sc2ccccc21 [PROMAZINE] | 128 (≈ 450 µM) | > 128 | – |
| N#CC(C#N)=NNc1cccc(Cl)c1 | – | – | Activity [3]: Active |
| CC(CN1c2ccccc2Sc2ccccc21)N(C)C (stereo not drawn) [PROMETHAZINE] | – | – | MIC [1]: 20 µg/mL (≈ 70.3 µM) |
| c1ccc2c(c1)Nc1ccccc1S2 [PHENOTHIAZINE] | > 64 | > 64 | Activity [4]: inactive; inhibition [5]: inactive |
| CN(C)CCCN1c2ccccc2Sc2ccc(Cl)cc21 [CHLORPROMAZINE] | – | – | IC50 [6]: 10 µM; MIC [1]: 10 µg/mL (≈ 31.4 µM) |
| C=C(C)[C@H]1Cc2c(ccc3c2O[C@@H]2COc4cc(OC)c(OC)cc4[C@@H]2C3=O)O1 | – | – | inhibition [5]: inactive |
| CN1CCN(CCCN2c3ccccc3Sc3ccc(C(F)(F)F)cc32)CC1 [TRIFLUOPERAZINE] | 8 (≈ 19.6 µM) | 64 (≈ 157 µM) | IC50 [6]: 12 µM; IC50 [7]: 60.1 µM; INH [8]: 100 µM |
| Clc1ccc2c(c1)Nc1ccccc1S2 | > 64 | > 64 | – |
| Clc1ccc2c(c1)N(CCC[P+](c1ccccc1)(c1ccccc1)c1ccccc1)c1ccccc1S2.[Cl-] | 1 | 6 | – |
| CCC[P+](c1ccccc1)(c1ccccc1)c1ccccc1.[Br-] | > 128 | > 128 | Activity [9]: Active; Activity [4]: inactive; inhibition [5]: inactive |
| [Cl-].c1ccc([P+](CCCN2c3ccccc3Sc3ccccc32)(c2ccccc2)c2ccccc2)cc1 | – | 4 | IC50 [7]: 15.1 µM; Activity [10]: Active; INH [8]: 40 µM |
